Measurements from different studies.
BTK: Tyrosine-protein kinase BTK (BTK, Homo sapiens, UniProt Q06187)
COQ8A: Atypical kinase COQ8A, mitochondrial (COQ8A, Homo sapiens, UniProt Q8NI60)
AKT2: RAC-beta serine/threonine-protein kinase (AKT2, Homo sapiens, UniProt P31751)

SMILES	target	test	setting	quantity	value
Cc1cc(O)c(-c2ccc([C@@H](C)CN(C)C)cc2)c2c1[nH]c(=O)c1sccc12	[Pyruvate dehydrogenase (acetyl-transferring)] kinase isozyme 1, mitochondrial (PDK1, Homo sapiens, UniProt Q15118)	enzyme activity, inhibitor	0.1 µM, lysate	inhibition	-15.2%
CCCCC(=O)Nc1ccc(-c2ccc3ncn(CCC)c(=O)c3c2)cn1	Mast/stem cell growth factor receptor Kit (KIT, Homo sapiens, UniProt P10721, V559D)	binding, competition with immobilised ligand	0.5 µM	remaining binding	99%
Cc1nc(Nc2ncc(C(=O)Nc3c(C)cccc3Cl)s2)cc(N2CC[C@@H](O)C2)n1	BTK	enzyme activity, inhibitor, mobility shift	1 nM	inhibition	74%
N#Cc1ccc(NC(=O)Nc2ccccc2)cc1	COQ8A	cell-free assay, competition with immobilised ligand	25 µM	remaining binding	96%
C[C@H](NC(=O)C(=O)Nc1ccccc1C(C)(C)C)C(=O)N[C@@H](CC(=O)O)C(=O)COc1c(F)c(F)cc(F)c1F	Caspase-4 (Casp4, Mus musculus, UniProt P70343)	enzyme activity, inhibitor	–	kinact/KI	448000 M⁻¹ s⁻¹
C#Cc1cnc(Nc2ccnc(CO)c2)nc1Nc1ccccc1S(C)(=O)=NC#N (stereo not drawn)	COQ8A	cell-free assay	1 µM	remaining signal	97%
[2H]c1cc(C)c(NC(=O)c2cnc(Nc3cc(N4CC[C@H](O)C4)nc(C)n3)s2)c(Cl)c1	BTK	enzyme activity, inhibitor, mobility shift	1 nM	inhibition	72%
COc1ccc2oc(-c3ccc4nc(N)oc4c3)c/c(=N\c3ccccc3NC(=O)CCN)c2c1	BTK	binding	1 µM	remaining binding	96%
Cc1cc(-c2ccnc3[nH]cc(F)c23)cc(F)c1[C@@]1(O)[C@H](C)CN(C(=O)CN)C[C@@H]1C	AKT2	enzyme activity, inhibitor	15 nM	remaining activity	94.5%
C1=C/COCc2cc(ccc2OCCN2CCCC2)Nc2nccc(n2)-c2cccc(c2)COC/1	Serine/threonine-protein kinase Nek11 (NEK11, Homo sapiens, UniProt Q8NG66)	binding	0.1 µM	remaining binding	95%
Cc1cc(-c2ccnc3[nH]cc(F)c23)cc(F)c1[C@@]1(O)[C@H](C)CN(C2CCS(=O)(=O)CC2)C[C@@H]1C	AKT2	enzyme activity, inhibitor	0.1 µM	remaining activity	103%
[2H]c1cc(C)c(NC(=O)c2cnc(Nc3cc(N4CCCCC4)nc(C)n3)s2)c(Cl)c1	BTK	enzyme activity, inhibitor, mobility shift	1 nM	inhibition	90%
NC/C(=C\F)COc1cccc(Cn2c(=S)[nH]c(=O)c3[nH]cnc32)c1	D(4) dopamine receptor (DRD4, Homo sapiens, UniProt P21917, del265-296)	ligand displacement, radioligand	10 µM	inhibition	< 50%
Cc1nc(Nc2ncc(C(=O)Nc3c(C)cccc3Cl)s2)cc(N2CC[C@@H](N)C2)n1	BTK	enzyme activity, inhibitor, mobility shift	1 nM	inhibition	71%
C#Cc1cc(-c2cc(Nc3nc(N[C@@H](C)c4ccc(F)cn4)ncc3Cl)n[nH]2)ccc1C=O	Mitogen-activated protein kinase 12 (MAPK12, Homo sapiens, UniProt P53778)	enzyme activity, inhibitor	0.2 µM	inhibition	1.88%
